The source made the active and inactive calls. The calls are words filed in the database; no cut-off is given here.

Data set [1] in a line: Binding affinity to pyridoxal-5'-phosphate assessed as formation of PLP-aldoxime at 5 mM after 1 hr by UV/vis spectroscopy. The method, boiled down: (§1)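 PLP and compound solutions in 100 mM phosphate buffer pH 8.0 mixed 1:1, giving 300 μM PLP and 5 mM compound final. Incubated 1 h at room temperature, then absorbance scanned from 310 to 500 nm.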
In data set [2] the target is T1, Serine racemase (Mus musculus) (UniProt Q9QZX7).
T1 sequence (whole entry): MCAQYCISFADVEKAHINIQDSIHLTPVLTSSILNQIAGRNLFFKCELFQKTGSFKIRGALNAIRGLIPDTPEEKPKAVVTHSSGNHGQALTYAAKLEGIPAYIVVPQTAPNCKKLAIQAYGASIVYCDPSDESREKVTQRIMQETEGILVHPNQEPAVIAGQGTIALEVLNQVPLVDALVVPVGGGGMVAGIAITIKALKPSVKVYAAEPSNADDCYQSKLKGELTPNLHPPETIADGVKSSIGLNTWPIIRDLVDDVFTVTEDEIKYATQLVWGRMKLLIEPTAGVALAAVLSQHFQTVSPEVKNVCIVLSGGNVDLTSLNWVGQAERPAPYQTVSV
The data set is described as follows: Inhibition of mouse recombinant serine racemase expressed in Escherichia coli MC1061 assessed as formation of D-serine at 5 mM in phosphate buffer of pH 8 treated for 15 to 20 mins before addition of substrate by HPLC analysis in presence of 10 uM PLP.

The target in data set [3] is T2, Serine racemase (Mus musculus, UniProt Q9QZX7).
T2 sequence (Q9QZX7 whole entry): T1 sequence (whole entry)
Description: Inhibition of mouse recombinant serine racemase expressed in Escherichia coli MC1061 assessed as formation of D-serine after 30 mins by HPLC analysis. The essentials: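 Mouse SR (E. coli MC1061, arabinose-induced, three-step chromatography, ~90% pure) incubated in pH 8.0 buffer with 10 μM PLP, 1 mM ATP, 1 mM MgCl2, 5 mM DTT. Screening used 5 mM L-serine and 5 mM test compound; IC50 runs varied inhibitor at 5 mM L-serine. 30 min at 37 C, stopped with 0.3 M HClO4; D-serine quantified by HPLC. Duplicate or triplicate runs.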

A short description of data set [4]: Binding affinity to 4-5 mM pyridoxal-5'-phosphate assessed as formation of PLP-aldimine by ESI-MS analysis. The method, boiled down:
(§2)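 Compound weighed into PLP stock at about 1:1 molar ratio with PLP, with or without 200 mM ammonium sulfate pH 8.0. Mixture diluted 40- to 100-fold in water and analysed by ESI-MS in negative ion mode.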

The target in data set [5] is T3, Alanine racemase (Geobacillus stearothermophilus) (UniProt P10724).
T3 sequence (whole entry): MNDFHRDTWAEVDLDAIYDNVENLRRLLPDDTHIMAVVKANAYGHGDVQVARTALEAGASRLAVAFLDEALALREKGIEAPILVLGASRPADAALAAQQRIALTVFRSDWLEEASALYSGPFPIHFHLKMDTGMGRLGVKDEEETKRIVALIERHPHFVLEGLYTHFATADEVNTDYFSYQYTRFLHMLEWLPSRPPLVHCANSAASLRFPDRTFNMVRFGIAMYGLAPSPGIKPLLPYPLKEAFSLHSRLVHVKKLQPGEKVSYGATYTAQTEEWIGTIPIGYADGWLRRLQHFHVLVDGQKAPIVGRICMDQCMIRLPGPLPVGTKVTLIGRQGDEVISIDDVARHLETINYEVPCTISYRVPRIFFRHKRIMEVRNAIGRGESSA
The data set is described as follows: Inhibition of Bacillus stearothermophilus alanine racemase assessed as formation of L-alanine at 5 mM in phosphate buffer of pH 8 treated for 15 to 20 mins before addition of substrate by HPLC analysis in presence of 10 uM PLP. The essentials:
(§3)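 Enzyme in 50 mM phosphate buffer pH 8.0 with 10 μM PLP, preincubated with 5 mM inhibitor at room temperature for 15-20 min. Substrate added near KM: alanine racemase 5 mM D-alanine (L-alanine formed); SDH 50 mM L-serine (SDH partially purified, ~50%, from E. coli BL21-RIL); transaminase 5 mM L-aspartic acid plus 5 mM α-ketoglutarate. Products analysed by HPLC.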

The nature of data set [6]: Inhibition of broad-range bacterial transaminase assessed as formation of L-glutamic acid at 5 mM in phosphate buffer of pH 8 treated for 15 to 20 mins before addition of substrate by HPLC analysis in presence of 10 uM PLP. The method, boiled down:
as §3

Data set [7] deals with T4, Serine racemase (Homo sapiens) (UniProt Q9GZT4).
T4 sequence (whole entry): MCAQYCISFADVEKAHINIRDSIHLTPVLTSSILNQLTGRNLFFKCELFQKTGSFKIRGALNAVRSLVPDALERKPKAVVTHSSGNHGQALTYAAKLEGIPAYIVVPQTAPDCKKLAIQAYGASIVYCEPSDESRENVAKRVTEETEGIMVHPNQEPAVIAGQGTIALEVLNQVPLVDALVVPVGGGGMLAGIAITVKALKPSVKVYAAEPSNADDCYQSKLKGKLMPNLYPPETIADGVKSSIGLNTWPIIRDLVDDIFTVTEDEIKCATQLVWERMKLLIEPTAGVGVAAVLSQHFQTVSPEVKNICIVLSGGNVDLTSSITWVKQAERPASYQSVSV
Description: Inhibition of human recombinant serine racemase assessed as formation of D-serine at 5 mM in phosphate buffer of pH 8 treated for 15 to 20 mins before addition of substrate by HPLC analysis in presence of 10 uM PLP. The method, boiled down: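 Recombinant human SR assayed as for mouse SR: pH 8.0 buffer with 10 μM PLP, 1 mM ATP, 1 mM MgCl2, 5 mM DTT, 5 mM L-serine and 5 mM compound. Incubated 30 min at 37 C, stopped with HClO4; D-serine measured by HPLC.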

Data set [8] can be described thus: Binding affinity to pyridoxal-5'-phosphate assessed as PLP-amino acid Schiff base interaction at 5 mM after 1 hr by UV/vis spectroscopy. The essentials:
as §1

For data set [9], the target named is T5, L-serine dehydratase/L-threonine deaminase (Rattus norvegicus) (UniProt P09367).
T5 sequence (whole entry): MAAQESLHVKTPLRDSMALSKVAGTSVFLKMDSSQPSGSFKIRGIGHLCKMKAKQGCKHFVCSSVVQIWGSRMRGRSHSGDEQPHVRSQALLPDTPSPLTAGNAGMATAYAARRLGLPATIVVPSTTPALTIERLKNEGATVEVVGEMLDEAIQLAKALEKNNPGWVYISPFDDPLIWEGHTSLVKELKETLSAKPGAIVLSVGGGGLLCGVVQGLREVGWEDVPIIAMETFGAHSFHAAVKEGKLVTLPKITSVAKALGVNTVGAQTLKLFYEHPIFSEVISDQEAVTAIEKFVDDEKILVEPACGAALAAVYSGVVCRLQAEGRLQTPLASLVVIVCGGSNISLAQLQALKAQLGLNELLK
The data set is described as follows: Inhibition of rat SDH expressed in Escherichia coli BL21-RIL assessed as formation of pyruvate at 5 mM in phosphate buffer of pH 8 treated for 15 to 20 mins before addition of substrate by HPLC analysis in presence of 10 uM PLP. The essentials: as §3

Data set [10] is described as follows: Binding affinity to pyridoxal-5'-phosphate assessed as formation of PLP-aldimine by NMR spectroscopy. The method, boiled down:
(§4)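 Compound and PLP solutions prepared in 100 mM phosphate buffer in D2O, pD held near 8.0; chemical shifts followed by NMR after mixing.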

Data set [11] is described as follows: Chemical stability assessed as hydrolysis-associated hydroxylamine formation at 0.05 mM after 1 hr in phosphate buffer of pH 7.4. In kind it is physicochemical. The note with it: pH 7.4, 1 h, 50 µM. The method, boiled down: (§5)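 Compound at 0.5 mM or 0.05 mM, diluted from fresh 10 mM stocks, held in 100 mM phosphate buffer pH 8.0 or 7.4 at room temperature for 0, 30 or 60 min. Picrylsulfonic acid then added; released hydroxylamine read as absorbance at 494 nm 15 min later.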

In data set [12] the target is T1, Serine racemase (Mus musculus). Description: Inhibition of mouse recombinant serine racemase expressed in Escherichia coli MC1061 assessed as formation of D-serine at 5 mM treated for 15 to 20 mins before addition of substrate by HPLC analysis in presence of increasing concentration of PLP.
Data set [13] is described as follows: Chemical stability assessed as hydrolysis-associated hydroxylamine formation at 0.05 mM after 1 hr in phosphate buffer of pH 8. The note with it: pH 8, 1 h, 50 µM. In kind it is physicochemical. The essentials: as §5
Data set [14] addresses T2, Serine racemase. Description: Inhibition of mouse recombinant serine racemase expressed in Escherichia coli MC1061 assessed as formation of D-serine after 30 mins by Linewaver-burk and Eadie-Hofstee plot analysis. The method, boiled down: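 Mouse SR racemization at varied L-serine and inhibitor concentrations, pH 8.0, 10 μM PLP, 30 min at 37 C. End-point HPLC measured D-serine peak area relative to a glycine internal standard, in triplicate. Global nonlinear fit followed by linear transformation.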

Data set [15] has as its target T1, Serine racemase (Mus musculus). The data set is described as follows: Inhibition of mouse recombinant serine racemase expressed in Escherichia coli MC1061 assessed as formation of D-serine at 5 mM after 30 mins by HPLC analysis in presence of 5 fold molar excess of MgCl2 over compound.
The nature of data set [16]: Binding affinity to pyridoxal-5'-phosphate assessed as formation of syn- and anti-PLP-aldoxime by NMR spectroscopy. The method, boiled down: as §4
The target in data set [17] is T4, Serine racemase (Homo sapiens). The data set is described as follows: Inhibition of human recombinant serine racemase assessed as formation of D-serine at 5 mM treated for 15 to 20 mins before addition of substrate by HPLC analysis in presence of increasing concentration of PLP.
Data set [18] is described as follows: Binding affinity to pyridoxal-5'-phosphate assessed as formation of PLP-aldoxime by ESI-MS analysis. The method, boiled down:
as §2

As to `N[C@@H](CC(=O)NO)C(=O)O`, the result in [1], in data set [4], in data set [8] and in [10] was Active. The inhibition result in data set [2], in [7] and in data set [9] was “Active” throughout. The IC50 (usually the concentration that inhibits the measured activity by half) at Serine racemase [3] came to 1300 µM. Also, the inhibition result in data set [5] and in [6] was “inactive” in each case.
Consider `O=C(CC(=O)NO)NO` [MALONODIHYDROXAMIC ACID], for which the result in data set [1], in data set [16] and in data set [18] was Active. The Stability result in data set [11] and in data set [13] was “Unstable” in each case. Besides, the inhibition entry in data set [2] and in data set [15] was “Active” each time. Also, at Serine racemase [3], the concentration for half-maximal inhibition (IC50) came out at 370 µM. Further, the inhibition entry in data set [12] and in data set [17] was “inactive” each time. Further, the inhibitory constant (Ki) (as a rule, a measure of affinity in units of concentration, obtained from inhibition or displacement) at Serine racemase [14] came to 417 µM.
